Consider five molecules from ChEMBL document CHEMBL1144401, “Combination of molecular modeling, site-directed mutagenesis, and SAR studies to delineate the binding site of pyridopyrimidine antagonists on the human CCK1 receptor” (J Med Chem, 2005).

Structures are written as SMILES. A value given as a limit tells only on which side of the number the result lay.

The target of test [1] is Cholecystokinin receptor type A (Homo sapiens, UniProt P32238, I352A). Briefly: Inhibition of CCK-Induced inositol phosphate in Cos-7 cells expressing mutant CCK1R (I352A). In kind it is functional, cell-based. The essentials:
(§1)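 Mutant human CCK1R cDNAs were made by site-directed mutagenesis in pRFENeo and sequence-verified. COS-7 cells were transfected by DEAE-dextran. Cells were [3H]inositol-labelled overnight, then LiCl-preincubated and incubated 60 min at 37 °C in pH 7.45 PI buffer with CCK and varying antagonist. Dowex-separated inositol phosphates were counted. IC50 given as mean ± SEM; Fmut = IC50(mutant)/IC50(wild type).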

Test [2] has as its target Cholecystokinin receptor type A (Homo sapiens, UniProt P32238, I329A). As to the kind of experiment: Inhibition of CCK-induced inositol phosphate in Cos-7 cells expressing mutant CCK1R (I329A). In kind it is functional, cell-based. The essentials: as §1
In test [3] the target is T1, Cholecystokinin receptor type A (Homo sapiens, UniProt P32238).
T1 sequence (P32238 whole entry): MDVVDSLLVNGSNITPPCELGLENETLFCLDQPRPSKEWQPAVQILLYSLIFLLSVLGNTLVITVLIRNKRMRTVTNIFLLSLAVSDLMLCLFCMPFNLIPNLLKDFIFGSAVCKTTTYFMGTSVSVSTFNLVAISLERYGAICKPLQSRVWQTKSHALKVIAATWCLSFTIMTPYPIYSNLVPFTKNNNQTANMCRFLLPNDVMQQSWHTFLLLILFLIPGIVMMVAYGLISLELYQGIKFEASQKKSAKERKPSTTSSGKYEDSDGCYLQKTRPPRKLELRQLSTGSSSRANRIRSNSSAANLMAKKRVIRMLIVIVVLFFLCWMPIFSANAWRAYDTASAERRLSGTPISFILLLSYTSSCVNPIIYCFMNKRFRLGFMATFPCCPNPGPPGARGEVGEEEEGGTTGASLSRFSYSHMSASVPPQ
As to the kind of experiment: Inhibition of CCK-Induced inositol phosphate production in Cos-7 cells expressing human CCK1R. The format is functional, cell-based.

Test [4] has as its target T2, Cholecystokinin receptor type A (Rattus norvegicus, UniProt P30551).
T2 sequence (P30551 whole entry): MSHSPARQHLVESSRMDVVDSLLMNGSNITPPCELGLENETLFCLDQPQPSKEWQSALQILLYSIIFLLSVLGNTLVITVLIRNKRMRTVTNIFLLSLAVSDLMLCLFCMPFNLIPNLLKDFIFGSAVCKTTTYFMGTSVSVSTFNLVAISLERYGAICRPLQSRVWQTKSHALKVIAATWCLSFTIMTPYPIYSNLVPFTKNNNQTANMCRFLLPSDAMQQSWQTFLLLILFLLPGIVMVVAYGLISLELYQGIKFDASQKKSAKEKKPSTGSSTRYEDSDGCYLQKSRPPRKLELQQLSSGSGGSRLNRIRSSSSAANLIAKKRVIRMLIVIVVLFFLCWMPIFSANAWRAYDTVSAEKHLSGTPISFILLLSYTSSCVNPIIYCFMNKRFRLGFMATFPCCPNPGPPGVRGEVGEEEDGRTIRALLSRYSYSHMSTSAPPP
As to the kind of experiment: Inhibition of 71 pM [125I]BH-(Thr,Nle)CCK-9 binding to rat cholecystokinin 1 receptor.

Test [5] concerns Cholecystokinin receptor type A (Homo sapiens), P32238 [UNDEFINED MUTATION].
For test [6], the target named is Cholecystokinin receptor type A (Homo sapiens, UniProt P32238, R197M). Briefly: Inhibition of CCK-Induced inositol phosphate in Cos-7 cells expressing mutant CCK1R (R197M). In kind it is functional, cell-based. The essentials:
as §1

The test system of test [7] is Cholecystokinin receptor type A (Homo sapiens), P32238 [UNDEFINED MUTATION]. This is another data set of the same source.
Test [8] shares this test system. The source holds these as a separate data set.
The test system is the same in test [9]. This is another data set of the same source.
Test [10] has as its target Cholecystokinin receptor type A (Homo sapiens, UniProt P32238, F107A). Briefly: Inhibition of CCK-induced inositol phosphate in Cos-7 cells expressing mutant CCK1R (F107A). In kind it is functional, cell-based. The procedure, abridged: as §1
Test [11] deals with Cholecystokinin receptor type A (Homo sapiens), P32238 [UNDEFINED MUTATION]. This is another data set of the same source.
The target in test [12] is T1, Cholecystokinin receptor type A. As to the kind of experiment: Inhibition of CCK binding to Cos-7 cells expressing human cholecystokinin 1 receptor. In kind it is cell-based. The procedure, abridged: (§2)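 COS-7 cells were grown in DMEM with 5% FCS and transiently transfected by DEAE-dextran with 2 µg/plate of human CCK1R or CCK2R cDNA (from pancreas or gallbladder). About 24 h after replating, cells were incubated 60 min at 37 °C in DMEM with 0.1% BSA and 71 pM [125I]BH-(Thr,Nle)CCK-9 plus competitor. Nonspecific binding used 1 µM. IC50 given as mean ± SEM, 3–6 experiments.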

Test [13] deals with Cholecystokinin receptor type A (Homo sapiens, UniProt P32238, I329F). Briefly: Inhibition of CCK-Induced inositol phosphate in Cos-7 cells expressing mutant CCK1R (I329F). The format is functional, cell-based. The procedure, abridged:
as §1

The subject of test [14] is Cholecystokinin receptor type A (Homo sapiens), P32238 [UNDEFINED MUTATION]. The source holds these as a separate data set.
Test [15] has as its target Cholecystokinin receptor type A (Homo sapiens, UniProt P32238, M195L). As to the kind of experiment: Inhibition of CCK-Induced inositol phosphate in Cos-7 cells expressing mutant CCK1R (M195L). The format is functional, cell-based. The procedure, abridged:
as §1

In test [16] the target is Cholecystokinin receptor type A (Homo sapiens, UniProt P32238, T117A). As to the kind of experiment: Inhibition of CCK-Induced inositol phosphate in Cos-7 cells expressing mutant CCK1R (T117A). In kind it is functional, cell-based. The procedure, abridged:
as §1

The target in test [17] is Cholecystokinin receptor type A (Homo sapiens, UniProt P32238, R336M). Briefly: Inhibition of CCK-Induced inositol phosphate in Cos-7 cells expressing mutant CCK1R (R336M). The format is functional, cell-based. The essentials:
as §1

For test [18], the target named is Cholecystokinin receptor type A (Homo sapiens, UniProt P32238, S342A). As to the kind of experiment: Inhibition of CCK-Induced inositol phosphate in Cos-7 cells expressing mutant CCK1R (S342A). The format is functional, cell-based. The procedure, abridged:
as §1

Test [19] has as its target T3, Gastrin/cholecystokinin type B receptor (Homo sapiens, UniProt P32239).
T3 sequence (P32239 whole entry): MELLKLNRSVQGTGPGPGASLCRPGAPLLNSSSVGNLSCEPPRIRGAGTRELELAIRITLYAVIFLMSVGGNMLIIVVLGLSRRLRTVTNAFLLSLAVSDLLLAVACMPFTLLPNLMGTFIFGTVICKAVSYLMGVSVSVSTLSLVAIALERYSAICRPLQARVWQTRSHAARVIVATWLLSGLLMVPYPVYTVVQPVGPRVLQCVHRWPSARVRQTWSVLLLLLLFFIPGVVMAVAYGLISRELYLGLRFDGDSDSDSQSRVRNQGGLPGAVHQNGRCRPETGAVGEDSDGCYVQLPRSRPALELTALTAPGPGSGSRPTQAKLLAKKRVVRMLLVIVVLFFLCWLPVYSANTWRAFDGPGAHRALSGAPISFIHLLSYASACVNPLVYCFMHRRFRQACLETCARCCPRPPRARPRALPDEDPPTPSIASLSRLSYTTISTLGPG
As to the kind of experiment: Inhibition of CCK binding to Cos-7 cells expressing human cholecystokinin 2 receptor. The format is cell-based. The procedure, abridged: as §2

Test [20] has as its system Cholecystokinin receptor type A (Homo sapiens), P32238 [UNDEFINED MUTATION]. The source holds these as a separate data set.
For test [21] the test system is unchanged. The source holds these as a separate data set.
Test [22] concerns the target Cholecystokinin receptor type A (Homo sapiens, UniProt P32238, S348A). As to the kind of experiment: Inhibition of CCK-Induced inositol phosphate in Cos-7 cells expressing mutant CCK1R (S348A). In kind it is functional, cell-based. The essentials:
as §1

Test [23] relates to Cholecystokinin receptor type A (Homo sapiens), P32238 [UNDEFINED MUTATION]. The source holds these as a separate data set.
Test [24] shares this test system. This is another data set of the same source.
Test [25] deals with T4, Gastrin/cholecystokinin type B receptor (Rattus norvegicus, UniProt P30553).
T4 sequence (P30553 whole entry): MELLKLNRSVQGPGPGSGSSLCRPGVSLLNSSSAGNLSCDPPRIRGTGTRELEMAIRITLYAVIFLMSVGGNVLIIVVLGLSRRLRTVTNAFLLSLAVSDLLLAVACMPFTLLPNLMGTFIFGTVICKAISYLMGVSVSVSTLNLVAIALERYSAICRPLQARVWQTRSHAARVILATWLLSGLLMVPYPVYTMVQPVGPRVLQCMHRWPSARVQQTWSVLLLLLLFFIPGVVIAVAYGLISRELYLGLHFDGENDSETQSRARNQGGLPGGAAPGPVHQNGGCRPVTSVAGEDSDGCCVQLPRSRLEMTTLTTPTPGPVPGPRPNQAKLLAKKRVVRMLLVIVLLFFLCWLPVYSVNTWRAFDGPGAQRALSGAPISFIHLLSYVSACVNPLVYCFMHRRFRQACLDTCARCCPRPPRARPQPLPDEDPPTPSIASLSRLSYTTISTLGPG
As to the kind of experiment: Inhibition of 71 pM [125I]BH-(Thr,Nle)CCK-9 binding to rat cholecystokinin 2 receptor.

Cholecystokinin receptor type A (Homo sapiens, UniProt P32238, T117A), sequence (P32238 whole entry T117A): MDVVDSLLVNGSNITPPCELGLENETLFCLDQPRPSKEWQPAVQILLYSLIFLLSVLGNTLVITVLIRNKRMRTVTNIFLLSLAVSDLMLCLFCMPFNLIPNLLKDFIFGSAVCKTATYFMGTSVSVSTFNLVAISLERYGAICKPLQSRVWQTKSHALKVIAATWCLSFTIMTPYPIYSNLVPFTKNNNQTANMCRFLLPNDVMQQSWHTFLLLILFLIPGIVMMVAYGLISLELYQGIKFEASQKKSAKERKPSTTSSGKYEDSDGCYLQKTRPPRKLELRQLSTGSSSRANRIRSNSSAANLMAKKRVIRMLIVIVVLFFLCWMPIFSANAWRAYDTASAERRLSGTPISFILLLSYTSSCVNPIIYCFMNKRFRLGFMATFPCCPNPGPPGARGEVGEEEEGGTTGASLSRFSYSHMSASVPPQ
Cholecystokinin receptor type A (Homo sapiens, UniProt P32238, S342A), sequence (P32238 whole entry S342A): as the sequence (P32238 whole entry T117A) above, with A117T, S342A counted along it
Cholecystokinin receptor type A (Homo sapiens, UniProt P32238, F107A), sequence (P32238 whole entry F107A): as the sequence (P32238 whole entry T117A) above, with F107A, A117T counted along it
Cholecystokinin receptor type A (Homo sapiens, UniProt P32238, R336M), sequence (P32238 whole entry R336M): as the sequence (P32238 whole entry T117A) above, with A117T, R336M counted along it
Cholecystokinin receptor type A (Homo sapiens, UniProt P32238, M195L), sequence (P32238 whole entry M195L): as the sequence (P32238 whole entry T117A) above, with A117T, M195L counted along it
Cholecystokinin receptor type A (Homo sapiens, UniProt P32238, I329A), sequence (P32238 whole entry I329A): as the sequence (P32238 whole entry T117A) above, with A117T, I329A counted along it
Cholecystokinin receptor type A (Homo sapiens, UniProt P32238, I329F), sequence (P32238 whole entry I329F): as the sequence (P32238 whole entry T117A) above, with A117T, I329F counted along it
Cholecystokinin receptor type A (Homo sapiens, UniProt P32238, R197M), sequence (P32238 whole entry R197M): as the sequence (P32238 whole entry T117A) above, with A117T, R197M counted along it
Cholecystokinin receptor type A (Homo sapiens, UniProt P32238, S348A), sequence (P32238 whole entry S348A): as the sequence (P32238 whole entry T117A) above, with A117T, S348A counted along it
Cholecystokinin receptor type A (Homo sapiens, UniProt P32238, I352A), sequence (P32238 whole entry I352A): as the sequence (P32238 whole entry T117A) above, with A117T, I352A counted along it

By IC50 is commonly meant the concentration that inhibits the measured activity by half. A lower IC50 goes with greater potency in that assay. For the molecule `CC(C)(C)OC(=O)N[C@@H](Cc1c[nH]c2ccccc12)C(=O)N[C@@H]1CCCN2C(=O)N(c3cccc4ccccc34)C(=O)C[C@@H]12`, the IC50 was 0.227 µM in test [1]; 0.0093 µM in test [2]; 0.0088 µM in [3]; 0.00059 µM in test [4]; 0.0089 µM in test [6]; 0.0268 µM in test [10]. Also, the IC50 came out at 0.0021 µM in test [12]; 0.801 µM in [13]; 0.0052 µM in test [15]; 0.0249 µM in test [16]; 0.582 µM in [17]; 0.0079 µM in [18]. The figures for the IC50 in test [19] and in test [22] were over 10 µM and 0.0036 µM, respectively. In addition, the Fmut in test [5] turned out to be 3; in [7], 0.2; in test [8], 0.5; in [9] it was 0.7; in [11] it was 40.1; in test [14], 21.2. Also, the Fmut came out at 1 in test [20], 90.8 in [21], 0.9 in test [23] and 2 in test [24].
Molecule `CC(C)(C)OC(=O)N[C@@H](Cc1c[nH]c2ccccc12)C(=O)N[C@@H]1CCCN2C(=O)N(Cc3ccccc3)C(=O)C[C@@H]12` [IQM-95333] gave an IC50 in [25] of over 10 µM.
Regarding `CC(C)(C)OC(=O)N[C@@H](Cc1c[nH]c2ccccc12)C(=O)N[C@@H]1CCCN2C(S)N(Cc3ccccc3)C(=O)C[C@@H]12` (some centres undefined), the IC50 was found to be 0.831 µM in test [1]; 0.129 µM in [2]; 0.0073 µM in test [3]; 0.0118 µM in test [6]; 0.0315 µM in [10]; 0.0038 µM in test [12]. In addition, the IC50 in test [13] is 0.183 µM; in test [15] it was 0.0058 µM; in test [16] it was 0.0284 µM; in [17] it was 2.06 µM; in test [18], 0.0275 µM; in [19], over 10 µM. Inhibition in [22] was half-maximal at 0.0057 µM (IC50). For the same molecule, the Fmut stood at 4.6 in test [5]; 0.3 in [7]; 0.2 in test [8]; 0.8 in test [9]; 138 in test [11]; 61.6 in [14]. The Fmut turned out to be 6.6 in [20], 24.9 in test [21], 0.4 in test [23] and 1.6 in test [24].
On to `CC(C)(C)OC(=O)N[C@@H](Cc1c[nH]c2ccccc12)C(=O)N[C@H]1CCCN2C(=O)N(Cc3ccccc3)C(=O)C[C@@H]12`, for which the IC50 amounted to 20.9 µM in test [3], 6.85 µM in [12] and 6.02 µM in [19].
As to `CC(C)(C)OC(=O)N[C@@H](Cc1c[nH]c2ccccc12)C(=O)N[C@@H]1CCCN2C(=O)N(c3ccccc3)C(=O)C[C@@H]12`, the IC50 was found to be 2.29 µM in test [1]; 1.11 µM in test [2]; 0.0358 µM in [3]; 0.023 µM in test [6]; 0.0233 µM in [10]; 0.0052 µM in [12]. Besides, the IC50 in test [13] is 0.514 µM; in test [15], 0.0352 µM; in [16], 0.0716 µM; in test [17], 4.86 µM; in test [18], 0.0332 µM; in test [19] it was over 10 µM. Moreover, the IC50 in test [22] is 0.0366 µM. The Fmut in [5] is 0.7; in [7] it was 0.4; in test [8], 1.2; in test [9], 0.8; in test [11] it was 125; in test [14] it was 65.5. For the same molecule, the Fmut in test [20] was determined as 30.8; in test [21], 14.3; in test [23], 0.7; in test [24], 1.9.
